{"source": "ChEMBL document CHEMBL4351001", "about": "“2-Aminoimidazole-based antagonists of the 5-HT6 receptor - A new concept in aminergic GPCR ligand design” (Eur J Med Chem, 2019)", "key": {"[1]": {"assay": "in vitro", "details": "rat, microsomes"}, "[2]": {"target": "Histamine H1 receptor (Homo sapiens) (UniProt P35367)", "sequence (P35367 whole entry)": "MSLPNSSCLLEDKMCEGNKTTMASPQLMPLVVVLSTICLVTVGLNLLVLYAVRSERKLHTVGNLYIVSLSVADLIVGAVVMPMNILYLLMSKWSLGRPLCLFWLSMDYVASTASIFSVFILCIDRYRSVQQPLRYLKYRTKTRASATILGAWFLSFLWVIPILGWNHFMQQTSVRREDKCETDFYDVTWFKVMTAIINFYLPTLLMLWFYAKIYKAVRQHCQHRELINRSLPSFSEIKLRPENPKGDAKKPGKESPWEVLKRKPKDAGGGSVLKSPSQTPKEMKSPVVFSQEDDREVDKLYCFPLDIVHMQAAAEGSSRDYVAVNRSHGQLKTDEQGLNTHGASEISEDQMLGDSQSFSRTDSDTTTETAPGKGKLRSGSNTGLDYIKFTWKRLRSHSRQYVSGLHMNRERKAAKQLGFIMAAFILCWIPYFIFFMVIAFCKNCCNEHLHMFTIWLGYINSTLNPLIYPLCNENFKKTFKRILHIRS", "assay": "Displacement of [3H] pyrilamine from human recombinant H1 histamine receptor at 10^-6 M measured after 60 mins by scintillation counting method relative to control"}, "[3]": {"tested_on": "HepG2", "assay": "Cytotoxicity against human HepG2 cells assessed as reduction in cell viability measured after 24 hrs by Prestoblue assay", "type": "cell-based", "details": "HepG2, 24 h", "outline": "(§1)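 HepG2 cells seeded at 2x10^4 per well in DMEM with 10% FBS, grown 24 h (37°C, 5% CO2), then exposed 24 h to 1, 10, 50 and 100 μM compound. Viability read with PrestoBlue (fluorescence); membrane damage by ToxiLight (luminescence).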"}, "[4]": {"tested_on": "Rattus norvegicus", "assay": "Reversal of scopolamine induced cognitive impairment impairment in Sprague-Dawley rat at 1 mg/kg, po pre treated for 2 hrs followed by scopolamine addition further treated for 30 mins and measured after 1 hr by novel object recognition test", "type": "functional, organism-based", "outline": "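Male Sprague–Dawley rats (~250 g); open-field habituation 5 min 24 h before test. Compounds p.o. 120 min and scopolamine 1.25 mg/kg i.p. 30 min before 3-min familiarization trial; 3-min recognition trial 1 h later. Exploration video-tracked; discrimination index computed; one-way ANOVA with Newman–Keuls; n = 9–10 per group; mean ± SEM.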"}, "[5]": {"assay": "Solubility of compound in water", "type": "physicochemical", "details": "water; read-out: solubility"}, "[6]": {"target": "T1, Muscarinic acetylcholine receptor M1 (Homo sapiens) (UniProt P11229)", "T1 sequence (whole entry)": "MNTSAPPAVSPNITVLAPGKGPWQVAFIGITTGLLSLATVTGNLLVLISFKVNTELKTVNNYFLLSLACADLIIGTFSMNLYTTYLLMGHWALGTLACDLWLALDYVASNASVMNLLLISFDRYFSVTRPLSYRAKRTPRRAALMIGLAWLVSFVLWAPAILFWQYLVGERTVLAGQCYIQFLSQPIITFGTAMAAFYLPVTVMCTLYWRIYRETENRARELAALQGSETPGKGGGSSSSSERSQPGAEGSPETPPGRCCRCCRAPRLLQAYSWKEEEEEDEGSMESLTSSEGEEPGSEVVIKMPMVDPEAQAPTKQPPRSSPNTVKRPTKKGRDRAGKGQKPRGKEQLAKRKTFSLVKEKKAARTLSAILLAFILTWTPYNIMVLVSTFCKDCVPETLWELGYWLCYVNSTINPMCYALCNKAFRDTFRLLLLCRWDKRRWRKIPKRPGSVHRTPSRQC", "assay": "Displacement of [3H] pirenzepine from human recombinant muscarinic M1 receptor at 10^-6 M measured after 60 mins by scintillation counter method relative to control"}, "[7]": {"target": "5-hydroxytryptamine receptor 6 (Homo sapiens, UniProt P50406)", "sequence (P50406 whole entry)": "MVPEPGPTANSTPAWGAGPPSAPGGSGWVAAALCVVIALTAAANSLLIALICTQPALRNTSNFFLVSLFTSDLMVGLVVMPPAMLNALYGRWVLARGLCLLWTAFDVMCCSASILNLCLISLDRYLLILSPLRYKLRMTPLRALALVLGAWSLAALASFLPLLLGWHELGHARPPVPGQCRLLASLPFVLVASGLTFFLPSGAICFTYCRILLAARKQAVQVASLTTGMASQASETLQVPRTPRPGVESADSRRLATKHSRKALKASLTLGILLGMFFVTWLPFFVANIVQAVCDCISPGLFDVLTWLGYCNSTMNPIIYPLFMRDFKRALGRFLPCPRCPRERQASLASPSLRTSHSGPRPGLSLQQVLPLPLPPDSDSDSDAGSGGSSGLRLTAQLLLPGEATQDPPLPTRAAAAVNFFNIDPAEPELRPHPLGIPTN", "assay": "Antagonist activity at human 5HT6 receptor expressed in HEK293 cells assessed as inhibition of 5-CT induced cAMP production measured after 30 mins by TR-FRET assay", "type": "functional, cell-based"}, "[8]": {"tested_on": "HepG2", "assay": "Cytotoxicity against human HepG2 cells assessed as cell membrane damage measured after 24 hrs by Toxilight assay", "type": "cell-based", "details": "HepG2, 24 h", "outline": "as §1"}, "[9]": {"target": "T2, 5-hydroxytryptamine receptor 1A (Homo sapiens, UniProt P08908)", "T2 sequence (P08908 whole entry)": "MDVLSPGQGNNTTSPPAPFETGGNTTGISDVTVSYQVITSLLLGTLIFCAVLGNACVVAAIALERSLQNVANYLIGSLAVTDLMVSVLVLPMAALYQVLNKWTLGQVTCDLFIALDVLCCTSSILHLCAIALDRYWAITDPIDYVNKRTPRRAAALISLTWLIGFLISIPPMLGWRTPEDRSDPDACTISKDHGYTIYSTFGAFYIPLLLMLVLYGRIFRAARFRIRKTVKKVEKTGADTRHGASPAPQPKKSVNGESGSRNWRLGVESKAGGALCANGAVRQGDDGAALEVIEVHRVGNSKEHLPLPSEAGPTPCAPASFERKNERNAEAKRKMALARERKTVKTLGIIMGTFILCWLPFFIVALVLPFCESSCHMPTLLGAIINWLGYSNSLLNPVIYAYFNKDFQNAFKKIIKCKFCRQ", "assay": "Displacement of [3H]-8-OH-DPAT from human 5HT1A receptor expressed in HEK293 cells incubated for 1 hr by liquid scintillation counter method", "type": "cell-based", "details": "read-out: Ki", "outline": "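HEK293 cells stably expressing human 5-HT1AR; membranes in 50 mM Tris–HCl, 0.1 mM EDTA, 4 mM MgCl2, 10 μM pargyline, 0.1% ascorbate; incubated 1 h at room temperature, then filtered. Nonspecific binding defined with 10 μM 5-HT.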"}, "[10]": {"target": "hERG (KCNH2) (Homo sapiens, UniProt Q12809)", "sequence (Q12809 whole entry)": "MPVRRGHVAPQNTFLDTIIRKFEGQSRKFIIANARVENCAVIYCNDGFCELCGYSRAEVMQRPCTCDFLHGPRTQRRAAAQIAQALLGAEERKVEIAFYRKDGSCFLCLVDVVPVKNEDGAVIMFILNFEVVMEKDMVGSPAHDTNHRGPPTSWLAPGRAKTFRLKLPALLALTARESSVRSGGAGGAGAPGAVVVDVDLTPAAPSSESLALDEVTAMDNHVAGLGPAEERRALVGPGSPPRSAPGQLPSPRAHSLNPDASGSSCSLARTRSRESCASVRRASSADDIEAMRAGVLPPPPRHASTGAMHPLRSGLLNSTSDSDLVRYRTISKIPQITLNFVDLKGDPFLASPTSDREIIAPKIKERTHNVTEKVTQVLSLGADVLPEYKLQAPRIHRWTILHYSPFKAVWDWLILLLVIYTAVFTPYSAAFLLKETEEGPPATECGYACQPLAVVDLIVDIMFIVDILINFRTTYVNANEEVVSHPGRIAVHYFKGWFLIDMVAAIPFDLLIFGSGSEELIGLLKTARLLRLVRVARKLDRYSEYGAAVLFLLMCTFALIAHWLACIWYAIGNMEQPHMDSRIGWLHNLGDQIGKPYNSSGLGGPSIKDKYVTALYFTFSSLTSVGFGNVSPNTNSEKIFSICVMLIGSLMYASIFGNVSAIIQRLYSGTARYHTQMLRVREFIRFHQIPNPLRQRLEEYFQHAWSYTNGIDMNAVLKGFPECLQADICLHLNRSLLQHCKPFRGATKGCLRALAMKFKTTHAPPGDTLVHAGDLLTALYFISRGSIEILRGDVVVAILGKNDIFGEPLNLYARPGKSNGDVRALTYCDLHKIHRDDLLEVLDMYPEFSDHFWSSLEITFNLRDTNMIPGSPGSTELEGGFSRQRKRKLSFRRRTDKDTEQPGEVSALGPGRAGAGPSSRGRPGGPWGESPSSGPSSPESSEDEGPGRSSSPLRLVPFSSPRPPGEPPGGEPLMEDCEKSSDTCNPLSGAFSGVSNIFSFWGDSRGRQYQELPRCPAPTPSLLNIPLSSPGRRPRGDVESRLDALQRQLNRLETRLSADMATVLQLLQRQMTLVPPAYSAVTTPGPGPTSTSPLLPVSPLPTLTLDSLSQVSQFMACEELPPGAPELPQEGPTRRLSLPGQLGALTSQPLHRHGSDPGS", "assay": "Displacement of [3H] dofetilide from human recombinant ERG at 10^-6 M measured after 60 mins by scintillation counting method relative to control", "details": "probe [3H]dofetilide"}, "[11]": {"target": "Histamine H1 receptor (Homo sapiens) (UniProt P35367)", "assay": "Antagonist activity at human recombinant H1 histamine receptor at 10^-5 M relative to control", "parameters": "scale not given: the % may be the effect or the level left"}, "[12]": {"assay": "Acute oral toxicity in Wistar rat by OECD up and down test guideline method", "details": "in vivo", "outline": "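Female rats given a single oral dose under OECD Test Guideline No. 425 (Acute Oral Toxicity, Up-and-Down Procedure); acute toxicity class assigned.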"}, "[13]": {"target": "5-hydroxytryptamine receptor 2B (Homo sapiens) (UniProt P41595)", "sequence (P41595 whole entry)": "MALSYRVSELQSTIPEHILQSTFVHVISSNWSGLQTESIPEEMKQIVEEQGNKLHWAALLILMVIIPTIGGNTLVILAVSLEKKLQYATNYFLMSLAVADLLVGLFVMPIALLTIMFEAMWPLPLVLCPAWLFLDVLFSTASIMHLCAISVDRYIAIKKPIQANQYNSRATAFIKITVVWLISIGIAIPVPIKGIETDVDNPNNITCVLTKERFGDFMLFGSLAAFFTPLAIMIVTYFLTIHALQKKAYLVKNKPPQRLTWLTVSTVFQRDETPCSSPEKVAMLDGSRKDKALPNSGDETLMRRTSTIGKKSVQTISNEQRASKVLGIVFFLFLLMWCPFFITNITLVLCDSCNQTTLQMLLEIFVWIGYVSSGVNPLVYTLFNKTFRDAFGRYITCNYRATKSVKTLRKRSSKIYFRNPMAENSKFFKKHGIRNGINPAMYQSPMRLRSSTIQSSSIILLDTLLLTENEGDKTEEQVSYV", "assay": "Antagonist activity at human recombinant 5HT2B receptor expressed in CHOK1 cells at 10^-6 M measured after 30 mins by HTRF assay relative to control", "type": "cell-based", "parameters": "scale not given: the % may be the effect or the level left"}, "[14]": {"target": "T3, 5-hydroxytryptamine receptor 2C (Homo sapiens) (UniProt P28335)", "T3 sequence (whole entry)": "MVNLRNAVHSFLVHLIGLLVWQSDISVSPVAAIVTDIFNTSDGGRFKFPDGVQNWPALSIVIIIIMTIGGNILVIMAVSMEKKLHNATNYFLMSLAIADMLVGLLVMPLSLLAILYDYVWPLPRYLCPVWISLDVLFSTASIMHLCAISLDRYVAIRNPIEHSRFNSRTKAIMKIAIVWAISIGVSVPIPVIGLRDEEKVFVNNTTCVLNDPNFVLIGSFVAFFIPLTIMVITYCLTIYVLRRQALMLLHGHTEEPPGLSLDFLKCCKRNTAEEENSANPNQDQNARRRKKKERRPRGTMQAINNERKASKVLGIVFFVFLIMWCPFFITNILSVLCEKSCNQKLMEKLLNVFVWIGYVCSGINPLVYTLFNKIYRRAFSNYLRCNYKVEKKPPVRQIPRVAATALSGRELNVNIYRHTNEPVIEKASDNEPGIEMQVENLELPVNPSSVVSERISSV", "assay": "Agonist activity at human 5HT2C serotonin receptor at 10^-5 M relative to control"}, "[15]": {"target": "T3, 5-hydroxytryptamine receptor 2C (Homo sapiens)", "assay": "Antagonist activity at human 5HT2C serotonin receptor at 10^-5 M relative to control", "parameters": "scale not given: the % may be the effect or the level left"}}, "note": "Calls of active or inactive are those of the source. No cut-off for these calls is given here."}
{"smiles": "Cc1nc(N)[nH]c1-c1cn(S(=O)(=O)c2cccc3ccccc23)c2ccccc12.Cl", "values": [{"measurement": "microsomal CLint", "setting": "[1]", "result": 60.3, "unit": "µL/min/mg"}, {"measurement": "inhibition", "setting": "[2]", "result": 70.1, "unit": "%"}, {"measurement": "IC50", "setting": "[3]", "result": 15.7, "unit": "µM"}, {"measurement": "Activity", "setting": "[4]", "result": "Active"}, {"measurement": "solubility", "setting": "[5]", "result": "1000 to 10000", "unit": "µg/mL"}, {"measurement": "inhibition", "setting": "[6]", "result": -0.3, "unit": "%"}, {"measurement": "Kb", "setting": "[7]", "result": 0.0048, "unit": "µM"}, {"measurement": "IC50", "setting": "[8]", "result": 18.4, "unit": "µM"}, {"measurement": "Ki", "setting": "[9]", "result": "> 10", "unit": "µM"}, {"measurement": "inhibition at 1 h, 1 µM", "setting": "[10]", "result": 25.7, "unit": "%"}, {"measurement": "Activity", "setting": "[11]", "result": 25.7, "unit": "%"}, {"measurement": "LD50", "setting": "[12]", "result": "> 2000", "unit": "mg/kg"}, {"measurement": "Activity", "setting": "[13]", "result": -2.8, "unit": "%"}, {"measurement": "Activity", "setting": "[14]", "result": 21.3, "unit": "%"}, {"measurement": "Activity", "setting": "[15]", "result": 50.3, "unit": "%"}]}
